Measured values from PubChem BioAssay AID822 (SRMLSC, 2007).
Calls of active or inactive are those of the source.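 How the source made its calls: active means half-maximal effective dose for blocking growth of human endothelial cells at most 100 µM; inactive means the rest.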

Test system: HUVEC proliferation, viability ATP luminescence
Assay: growth suppression of umbilical vein endothelial cells – cell-based, HUVEC, ATP luminescence, dose response (AID 822);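 further: cells exposed to compound for 72 h before the ATP read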
Procedure, shortened: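 Material – HUVEC · Amount – 1250 HUVEC cells seeded per well · Medium – EBM plus 2% FBS · Dosing – dose series 0.039 to 20 µM, DMSO 0.2% · Times – 72 h exposure, 37 °C · Detection – ATP luminescence · Read-out basis – % viability and fitted EC50 · Format – collagen-coated plates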

SMILES | EC50
Cc1ccccc1CS(=O)(=O)c1nnc([C@H](Cc2ccccc2)NC(=O)OC(C)(C)C)o1 | 11.4 µM
CCN(CCNC(=O)C1CCN(Cc2nc(-c3ccc(Cl)cc3)oc2C)CC1)c1ccccc1 | 5.82 µM
COc1ccccc1NC(=O)CC1C(=O)NCCN1C(=O)Nc1ccc(Cl)c(Cl)c1 (stereo unspecified) | 10.8 µM
CN1CCN(c2ccccc2NC(=O)c2cccc(OCc3ccccc3)c2)CC1 | 10.8 µM
Nc1c(C(=O)C2CC2)sc2nc(-c3cccs3)cc(C(F)(F)F)c12 | 8.07 µM
N#Cc1c(NCCN)nc(NCc2ccccc2)c2c1CCN(Cc1ccccc1)C2 | 13.3 µM
COc1cccc(-c2nnc(Nc3nc4c(F)cccc4s3)o2)c1 | 8.57 µM
Cc1cc(NC(c2cccnc2)c2ccc3cccnc3c2O)no1 (stereo unspecified) | 6.36 µM
CC(C)(C)C1CC=C2C(C#N)=C(N)C(C#N)(C#N)C(c3cccs3)C2C1 (stereo unspecified) | 12.2 µM
CCN1CCN(c2cc(C)c3cc(NC(=O)c4ccc(OC)c(OC)c4)ccc3n2)CC1 | 13.6 µM
NS(=O)(=O)c1ccc(N=Cc2c(O)n(C3CCCCC3)c(=O)n(C3CCCCC3)c2=O)cc1 | 5 µM
COc1ccccc1OCC(=O)Nc1cccc(-c2nc3ccccc3o2)c1 | 13.7 µM
COc1ccc2nc(NC(=O)CSC3=NCCS3)sc2c1 | 4.95 µM
CCC(C)NC(=O)c1c(N)n(/N=C/c2cccnc2)c2nc3ccccc3nc12 (stereo unspecified) | 12.6 µM
C/C(CC1CC2=C(CC1(C)C)C(C)(C)CCC2)=N\NC(N)=S (stereo unspecified) | 4.89 µM
COc1cc(N=c2ssnc2Cl)cc(OC)c1OC | 13.4 µM
CC1(C)Nc2ccc(O)cc2-c2c1ssc2=S | 4.58 µM
CC1=C(C(=O)OCc2ccc3c(c2)OCO3)C(c2ccccc2)NC(=O)N1 (stereo unspecified) | 14.1 µM
O=C(OCC(=O)N1CCN(C(=O)c2ccco2)CC1)c1cc(-c2ccc(Cl)c(Cl)c2Cl)nc2ccccc12 | 4.16 µM
CC(=O)Nc1ccc(NC2=Nc3ccccc3N3C2=Nc2c(c(C)nn2-c2ccccc2)C3c2ccccc2)cc1 (stereo unspecified) | 15.8 µM
c1ccc(-c2nccc(-c3ccc(-n4cnc5ccccc54)cc3)n2)cc1 | 14.9 µM
Cc1nc2c(C(=O)NCCC(C)C)c[nH]n2c(=O)c1Cc1ccccc1F | 7.02 µM

SMILES | EC50
O=C(Nc1ccc2c(c1)OCO2)c1cc(C2CC2)on1 | 6.54 µM
CCCCCCOC(=O)C(C#N)c1nc2ccccc2nc1N1CCN(CC)CC1 (stereo unspecified) | 8.05 µM
CCOC(=O)c1ccc(NC(=O)CCc2nc(-c3ccc(C)cc3)no2)cc1 | 16.5 µM
CCCCCCOC(=O)C(C#N)c1nc2ccccc2nc1N1CCN(C)CC1 (stereo unspecified) | 10 µM
Cc1ccc2[nH]c3c(N4CCN(Cc5ccc6c(c5)OCO6)CC4)ncnc3c2c1 | 9.97 µM
CCN(CC)c1cc(C)c2cc(NC(=O)c3ccc(Br)o3)ccc2n1 | 11.3 µM
Cc1cc(/C=N/n2cnnc2)c(C)n1-c1ccccc1 | 19.8 µM
CN1CCN(c2ccccc2NC(=O)c2ccc(-c3ccc(Cl)cc3Cl)o2)CC1 | 6.37 µM
O=c1[nH]c2cc3c(cc2cc1C(c1nnnn1Cc1ccccc1)N1CCCCCC1)OCCO3 (stereo unspecified) | 13.1 µM
Cc1ccc(C(=O)Nc2ncc(Cc3ccccc3)s2)o1 | 0.711 µM
COc1ccc(S(=O)(=O)Nc2ccc(O)c3ccccc23)cc1 | 2.45 µM
Cc1cccc(NC(=O)c2cc(NC(=O)c3ccco3)ccc2N2CCCCC2)c1 | 13.3 µM
CC1=C(SCCC#N)S/C(=C2\SC(C)=C(SCCC#N)S2)S1 | 9.1 µM
COc1ccc(Nc2nc(N3CCCC3)nc3ccccc23)c(OC)c1 | 12.5 µM
CCCCC[n+]1ccn(C2=C([O-])c3ccccc3C(=O)/C2=N\S(=O)(=O)c2ccccc2)c1 | 6.1 µM
COc1ccc(Cl)cc1N1CCN(CCNC(=O)Nc2ccccc2C)CC1 | 5.83 µM
Cc1ccc(S(=O)(=O)N2CCCN(S(=O)(=O)c3ccc(C(F)(F)F)cc3)CC2)cc1 | 7.11 µM
O=C1CCCc2c1[nH]c1ccc(Br)cc21 | > 10 µM (inactive)
CC(C)OCCCN1C(=O)c2[nH]nc(-c3ccccc3O)c2C1c1cccc(Cl)c1 (stereo unspecified) | 15.7 µM
COc1cccc2sc(Nc3nnc(-c4ccc(F)cc4)o3)nc12 | 0.963 µM
CC(C)c1ccc(C2C3CSCC=C3C(C#N)=C(N)C2(C#N)C#N)cc1 (stereo unspecified) | 4.86 µM
CC1CCC(C(=O)c2c(O)c3ccccc3oc2=O)CC1 (stereo unspecified) | 7.71 µM

SMILES | EC50
Cc1oc(-c2ccc(Cl)cc2)nc1CN1CCC(C(=O)N2CCN(Cc3ccccc3)CC2)CC1 | 8.43 µM
Cc1ccc(S(=O)(=O)c2c(C)nn(C(C)(C)C)c2OC(=O)c2ccco2)cc1 | 12.1 µM
Cc1sc2nc(SCC(=O)C(C)(C)C)n(Cc3ccco3)c(=O)c2c1C | 13.9 µM
O=C(CN1CCCC1)Nc1ccc(-c2nc3cc(NC(=O)CN4CCCC4)ccc3o2)cc1 | 18.9 µM
Cc1ccc2c(c1)NC(=O)C(CC(=O)NCCCN1CCN(c3cc(Cl)ccc3C)CC1)O2 (stereo unspecified) | 7.12 µM
CCOC(=O)c1cnc(-n2nc(C)cc2C)nc1NCc1ccc2c(c1)OCO2 | 2.34 µM
CN1CCN(C(=O)c2ccc(COc3ccc(Cl)cc3Cl)cc2)CC1 | 13.3 µM
Cc1ccc2oc3c(c(=O)c2c1)C(c1cccc(Br)c1)N(Cc1ccco1)C3=O (stereo unspecified) | 19.9 µM
Cc1cccc2c1N(CCCOc1ccc(C(C)(C)C)cc1)C(=O)C2=O | 9.1 µM
Cc1ccc2c(c1)c1c(n2CC(O)Cn2c(C)nc3ccccc32)/C(=N\O)CCC1 (stereo unspecified) | 8.98 µM
CCOC(=O)c1ccc(NC(=O)CCc2nc(-c3cccc(C)c3)no2)cc1 | 19.2 µM
Cc1cc(C)c2c(=O)n(CC(=O)NCCCN3CCN(c4ccccc4F)CC3)sc2n1 | 12.3 µM
O=S1(=O)C=C(Sc2nnc(-c3ccccc3)o2)c2ccccc21 | 4.25 µM
CCOc1cc(N2CCOCC2)c(OCC)cc1NC(=O)COc1cccc2cccnc12 | 14.9 µM
C=CCn1c(SCC(=O)c2c(N)n(CCC)c(=O)n(C)c2=O)nc2sc(CC)cc2c1=O | 14.9 µM
CC1CCCCN1S(=O)(=O)c1ccc(C(=O)Nc2nnc(-c3ccccc3Cl)o2)cc1 (stereo unspecified) | 2.71 µM
CCOC(=O)c1c(N)sc2c(OC)c(Br)ccc12 | 16.8 µM
O=S(=O)(CCN(CCS(=O)(=O)C(F)(F)F)CC1CCCO1)C(F)(F)F (stereo unspecified) | 12.5 µM
COc1ccc(-c2ccc(C#N)c(SCC(=O)Nc3sc4c(c3C#N)CCC4)n2)cc1OC | 4.67 µM
N=c1c2c(ncn1CCN1CCOCC1)Oc1ccc3ccccc3c1C2c1ccccc1 (stereo unspecified) | 11.9 µM
CCCCCCc1cc2cc(-c3nnc(-c4ccccc4)o3)c(=O)oc2cc1O | 3.5 µM
Cc1ccc(C)c(C(C)NC(=O)C2C3CCC(O3)C2C(=O)O)c1 (stereo unspecified) | 16.3 µM

SMILES | EC50
CC(C)CNC(=O)c1coc(=O)c(Br)c1 | > 10 µM (inactive)
O=C(Nc1nccs1)c1c(O)c2cccc3c2n(c1=O)CCC3 | 20.4 µM
Cc1cccc(N2CCN(C(=O)c3ccc4nc(-c5ccco5)c(-c5ccco5)nc4c3)CC2C)c1 (stereo unspecified) | 9.47 µM
c1ccc(-c2nc(N3CCCCCC3)c3ccccc3n2)nc1 | 1.55 µM
O=C(CSc1nnc(-c2ccccc2O)o1)Oc1ccc(OCc2ccccc2)cc1 | 10.1 µM
CCCc1ccc(Oc2c(-c3ccc(O)c(C)c3O)n[nH]c2C)cc1 | 9.55 µM
Cc1ccc(C)n1NC(=O)c1ccccc1O | > 10 µM (inactive)
CCOc1cc(/C=N\NC(=O)Cn2nc([N+](=O)[O-])cc2C)ccc1OCc1cccc2ccccc12 | 20.7 µM
Cc1cccc(CS(=O)(=O)c2nnc([C@H](Cc3ccccc3)NC(=O)OC(C)(C)C)o2)c1 | 9.97 µM
c1cc2c3c(cccc3c1)NC1(CCCCCC1)N2 | > 10 µM (inactive)
Cc1ccc2c(c1)c1c(n2CC(O)Cn2c(C)nc3ccccc32)CCCC1 (stereo unspecified) | 10.6 µM
CC(C)Cn1c(N)c(C(=O)NCc2cccs2)c2nc3ccccc3nc21 | 10.5 µM
O=C(N/N=C/c1ccco1)c1cc(-c2ccc3ccccc3c2)n[nH]1 | 9.25 µM
COc1ccc(NC(=O)/C(Cl)=C(/Cl)S(=O)(=O)Cc2ccccc2)cn1 | 4.48 µM
Cc1nc2sccn2c(=O)c1CCN1CCC(=C(c2ccc(F)cc2)c2ccc(F)cc2)CC1 | 8.98 µM
O=C(COC(=O)c1cccnc1Nc1cccc(C(F)(F)F)c1)NCc1ccc2c(c1)OCO2 | 13.5 µM
Cc1cc2nc(C3CCN(CC4COc5ccccc5O4)CC3)[nH]c2cc1C (stereo unspecified) | 19.8 µM
CCOC(=O)c1sc2nc(C(C)C)c3c(c2c1N)CC(C)(C)OC3 | 20.8 µM
O=C(CCN1CCN(Cc2ccccc2)CC1)Nc1ccc(OCc2ccccc2)cc1 | 14.1 µM
CCCCc1nc2sc3c(SCC(=O)NCc4ccco4)ncnc3c2c2c1CCC2 | 13.4 µM
O=c1[nH]c2ccccc2n1C1CCN(CCCC(c2ccc(F)cc2)c2ccc(F)cc2)CC1 | 2.71 µM
CCOc1ccc(-c2n[nH]c(C)c2Oc2ccc(OC)cc2)c(O)c1 | 12.4 µM

SMILES | EC50
COC(=O)C1=C(O)/C(=C\c2ccc(CNC(=O)C(=O)Nc3ccc(C)c(C)c3)o2)N=C1C | 13.3 µM
CNC(=O)c1ccc(-c2sc3nc(N4CCOCC4)c4c(c3c2N)CCCC4)o1 | 10.5 µM
Cc1ccc(C(=O)Nc2ncc(Cc3ccc(F)cc3)s2)o1 | 0.277 µM
COc1cc(/C=c2\s/c(=C(/C#N)C(=O)N3CCCC3)n(-c3ccccc3)c2=O)ccc1O | 16.3 µM
Cc1cc(S(=O)(=O)N2CCN(Cc3ccc4c(c3)OCO4)CC2)cc(C)c1N1CCCC1=O | 18.3 µM
COc1ccc(-c2cc(C#N)nc(N3CCNCC3)n2)cc1 | 12.8 µM
CCCSc1nc2c(cnn2-c2ccc(C)cc2)c(=O)[nH]1 | 5.19 µM
O=C(CSc1ccc2c(c1)OCCO2)Nc1ccc(Cl)cn1 | 5.53 µM
CCSc1nnc(NC(=O)c2ccccn2)s1 | 1.81 µM
O=C(CC1CCCCC1)c1c(O)c2ccccc2oc1=O | 4.66 µM
CCc1nc(SCC(=O)Nc2ccc3c(c2)OCCO3)c2oc3ccccc3c2n1 | 9.5 µM
COC(=O)Nc1ccc(S(=O)(=O)N2c3ccccc3CCC2C)cc1 (stereo unspecified) | 9.54 µM
O=C(Nc1ccc(N2CCOCC2)cc1)Nc1ccc2nc(-c3ccco3)c(-c3ccco3)nc2c1 | 7.18 µM
CCOC(=O)c1sc(NC(=O)CSc2nnnn2-c2ccc(C)c(C)c2)nc1C | 6.65 µM
CCN(CC)CC(=O)Nc1ccc(-c2nc3cc(NC(=O)CN(CC)CC)ccc3o2)cc1 | > 10 µM (inactive)
Cc1ccc(S(=O)(=O)c2c(C)nn(C(C)(C)C)c2OC(=O)c2ccc(Br)o2)cc1 | 4.57 µM
CCc1ccc(-c2nc(CN3CCC(C(=O)N4CCN(c5ccccc5)CC4)CC3)c(C)o2)cc1 | 4.09 µM
CCOC(=O)c1cccc2c1-c1ccccc1/C2=N/O | 1.31 µM
